Tested on: Fibroblast
Experiment: Multiplex assay against human fibroblast
Type: toxicity, cell-based
Summary of the method: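 At seeding, live cells were stained with Hoechst33342, BioTracker Green Microtubule Cytoskeleton Dye, MitoTracker Red and Annexin V Alexa Fluor 680. After compound addition they were imaged on a CQ1 microscope at 37°C and 5% CO2, and CellPathfinder machine-learning gating sorted them into Hoechst high-intensity objects or normal cells, with normal cells further split into healthy, pyknosed or fragmented nuclei and pyknosed cells into mitotic or apoptotic. Tubulin, mitochondrial-mass and membrane-permeability phenotypes are given as per cents of cells with healthy nuclei.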

[1] = 12 h, 1 µM, compound concentration 1 uM, replicate 1
[2] = 12 h, 1 µM, compound concentration 1 uM, replicate 2
[3] = 12 h, 10 µM, compound concentration 10 uM, replicate 1
[4] = 12 h, 10 µM, compound concentration 10 uM, replicate 2
[5] = 24 h, 1 µM, compound concentration 1 uM, replicate 1
[6] = 24 h, 1 µM, compound concentration 1 uM, replicate 2
[7] = 24 h, 10 µM, compound concentration 10 uM, replicate 1
[8] = 24 h, 10 µM, compound concentration 10 uM, replicate 2
[9] = 48 h, 1 µM, compound concentration 1 uM, replicate 1
[10] = 48 h, 1 µM, compound concentration 1 uM, replicate 2
[11] = 48 h, 10 µM, compound concentration 10 uM, replicate 1
[12] = 48 h, 10 µM, compound concentration 10 uM, replicate 2

SMILES: Cl.NCCc1ccc(O)c(O)c1 [DOPAMINE HYDROCHLORIDE]
- Population Apoptotic (%) [1]: 42%
- Population Fragmented Nuclei (%) [1]: 13%
- Population Healthy Nuclei (%) [1]: 63%
- Population Hoechst High Intensity Objects (%) [1]: 1%
- Population Membrane Permeable-Phenotype (%) [1]: 0%
- Population Mitochondria Different-Phenotype (%) [1]: 1%
- Population Mitotic Cells (%) [1]: 57%
- Population Normal (%) [1]: 98%
- Population Pyknosed Nuclei (%) [1]: 23%
- Population Tubulin-Different-Phenotype (%) [1]: 34%
- Total Cell Count [1]: 115
- Population Apoptotic (%) [2]: 44%
- Population Fragmented Nuclei (%) [2]: 34%
- Population Healthy Nuclei (%) [2]: 40%
- Population Membrane Permeable-Phenotype (%) [2]: 4%
- Population Mitochondria Different-Phenotype (%) [2]: 6%
- Population Mitotic Cells (%) [2]: 55%
- Population Pyknosed Nuclei (%) [2]: 24%
- Population Tubulin-Different-Phenotype (%) [2]: 45%
- Total Cell Count [2]: 152
- Population Apoptotic (%) [3]: 56%
- Population Fragmented Nuclei (%) [3]: 14%
- Population Healthy Nuclei (%) [3]: 62%
- Population Hoechst High Intensity Objects (%) [3]: 3%
- Population Membrane Permeable-Phenotype (%) [3]: 0%
- Population Mitochondria Different-Phenotype (%) [3]: 3%
- Population Mitotic Cells (%) [3]: 43%
- Population Normal (%) [3]: 96%
- Population Pyknosed Nuclei (%) [3]: 23%
- Population Tubulin-Different-Phenotype (%) [3]: 14%
- Total Cell Count [3]: 135
- Population Apoptotic (%) [4]: 41%
- Population Fragmented Nuclei (%) [4]: 35%
- Population Healthy Nuclei (%) [4]: 40%
- Population Hoechst High Intensity Objects (%) [4]: 4%
- Population Membrane Permeable-Phenotype (%) [4]: 6%
- Population Mitochondria Different-Phenotype (%) [4]: 6%
- Population Mitotic Cells (%) [4]: 58%
- Population Normal (%) [4]: 95%
- Population Tubulin-Different-Phenotype (%) [4]: 44%
- Total Cell Count [4]: 127
- Population Apoptotic (%) [5]: 55%
- Population Fragmented Nuclei (%) [5]: 14%
- Population Healthy Nuclei (%) [5]: 69%
- Population Hoechst High Intensity Objects (%) [5]: 0%
- Population Membrane Permeable-Phenotype (%) [5]: 1%
- Population Mitochondria Different-Phenotype (%) [5]: 1%
- Population Mitotic Cells (%) [5]: 44%
- Population Normal (%) [5]: 99%
- Population Pyknosed Nuclei (%) [5]: 16%
- Population Tubulin-Different-Phenotype (%) [5]: 31%
- Total Cell Count [5]: 112
- Population Apoptotic (%) [6]: 51%
- Population Fragmented Nuclei (%) [6]: 34%
- Population Healthy Nuclei (%) [6]: 47%
- Population Hoechst High Intensity Objects (%) [6]: 2%
- Population Membrane Permeable-Phenotype (%) [6]: 7%
- Population Mitochondria Different-Phenotype (%) [6]: 0%
- Population Mitotic Cells (%) [6]: 48%
- Population Normal (%) [6]: 97%
- Population Pyknosed Nuclei (%) [6]: 18%
- Population Tubulin-Different-Phenotype (%) [6]: 37%
- Total Cell Count [6]: 150
- Population Apoptotic (%) [7]: 55%
- Population Fragmented Nuclei (%) [7]: 16%
- Population Healthy Nuclei (%) [7]: 69%
- Population Hoechst High Intensity Objects (%) [7]: 2%
- Population Membrane Permeable-Phenotype (%) [7]: 1%
- Population Mitochondria Different-Phenotype (%) [7]: 5%
- Population Mitotic Cells (%) [7]: 44%
- Population Normal (%) [7]: 97%
- Population Pyknosed Nuclei (%) [7]: 13%
- Population Tubulin-Different-Phenotype (%) [7]: 22%
- Total Cell Count [7]: 136
- Population Apoptotic (%) [8]: 47%
- Population Fragmented Nuclei (%) [8]: 37%
- Population Healthy Nuclei (%) [8]: 46%
- Population Hoechst High Intensity Objects (%) [8]: 3%
- Population Membrane Permeable-Phenotype (%) [8]: 3%
- Population Mitochondria Different-Phenotype (%) [8]: 7%
- Population Mitotic Cells (%) [8]: 52%
- Population Normal (%) [8]: 96%
- Population Pyknosed Nuclei (%) [8]: 15%
- Population Tubulin-Different-Phenotype (%) [8]: 56%
- Total Cell Count [8]: 126
- Population Apoptotic (%) [9]: 36%
- Population Fragmented Nuclei (%) [9]: 22%
- Population Healthy Nuclei (%) [9]: 66%
- Population Hoechst High Intensity Objects (%) [9]: 6%
- Population Membrane Permeable-Phenotype (%) [9]: 1%
- Population Mitochondria Different-Phenotype (%) [9]: 2%
- Population Mitotic Cells (%) [9]: 63%
- Population Normal (%) [9]: 93%
- Population Pyknosed Nuclei (%) [9]: 10%
- Population Tubulin-Different-Phenotype (%) [9]: 28%
- Total Cell Count [9]: 110
- Population Apoptotic (%) [10]: 38%
- Population Fragmented Nuclei (%) [10]: 33%
- Population Healthy Nuclei (%) [10]: 52%
- Population Membrane Permeable-Phenotype (%) [10]: 5%
- Population Mitochondria Different-Phenotype (%) [10]: 3%
- Population Mitotic Cells (%) [10]: 61%
- Population Pyknosed Nuclei (%) [10]: 14%
- Population Tubulin-Different-Phenotype (%) [10]: 43%
- Total Cell Count [10]: 159
- Population Apoptotic (%) [11]: 87%
- Population Fragmented Nuclei (%) [11]: 21%
- Population Healthy Nuclei (%) [11]: 66%
- Population Hoechst High Intensity Objects (%) [11]: 4%
- Population Membrane Permeable-Phenotype (%) [11]: 0%
- Population Mitochondria Different-Phenotype (%) [11]: 4%
- Population Mitotic Cells (%) [11]: 12%
- Population Normal (%) [11]: 95%
- Population Pyknosed Nuclei (%) [11]: 11%
- Population Tubulin-Different-Phenotype (%) [11]: 25%
- Total Cell Count [11]: 141
- Population Apoptotic (%) [12]: 90%
- Population Fragmented Nuclei (%) [12]: 31%
- Population Healthy Nuclei (%) [12]: 60%
- Population Hoechst High Intensity Objects (%) [12]: 0%
- Population Membrane Permeable-Phenotype (%) [12]: 7%
- Population Mitotic Cells (%) [12]: 10%
- Population Normal (%) [12]: 99%
- Population Pyknosed Nuclei (%) [12]: 8%
- Population Tubulin-Different-Phenotype (%) [12]: 56%
- Total Cell Count [12]: 116

Reference: ChEMBL document CHEMBL5058577, “EUbOPEN Chemogenomics Library 2 (Multiplex)” (2022)
